Results: ChEMBL document CHEMBL1150633, “In vitro cytotoxic activity of phenanthroindolizidine alkaloids from Cynanchum vincetoxicum and Tylophora tanakae against drug-sensitive and multidrug-resistant cancer cells” (J Nat Prod, 2002)

Tests used:
[1] = Cytotoxicity against drug-sensitive human KB-3-1 cells by MTS/PMS assay
[2] = Cytotoxicity against multidrug-resistant human KBV1 cells by MTS/PMS assay; format: functional, cell-based; settings: KB-V1
In short: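 Mycoplasma-free KB-V1 carcinoma cells, selected from KB-3-1 for vinblastine resistance and obtained from the NCI Laboratory of Cell Biology. They show a full multidrug-resistance phenotype including P-170 glycoprotein efflux pump expression. Cytotoxicity expressed as IC50.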

[3] = Resistance index, ratio for IC50 for multidrug-resistant human KBV1 cells to IC50 for drug-sensitive human KB-3-1 cells

What does the source list for `COc1ccc(C2=C(c3ccc(OC)c(OC)c3)C[C@H]3CCCN3C2)cc1`?
IC50 [1]: 2630 nM; IC50 [2]: 2440 nM

Which IC50 [1] does the source give for `COc1cc2c(cc1O)c1c(c3cc(OC)c(OC)cc32)C[C@H]2CCCN2C1` here?
The IC50 was 15 nM.

What about the IC50 [2] of the same compound?
Its IC50 is 17 nM.

Which results are given for `COC(=O)c1ccccc1-c1c2ccc(=N)cc-2oc2cc(N)ccc12.Cl` [RHODAMINE123]?
IC50 [1]: 2200 nM; IC50 [2]: > 500000 nM; Ratio IC50 [3]: >225

For `COc1cc2c3c(c4ccc(O)cc4c2cc1OC)CN1CCC[C@@H]1C3`, which IC50 [1] is on record?
The IC50 was 7 nM.

And the IC50 [2]?
The IC50 was 10 nM.

Which IC50 [1] does the source give for `COc1ccc2c3c(c4cc(OC)c(OC)cc4c2c1)C[C@H]1CCCN1C3` [(-)-ANTOFINE] here?
Its IC50 is 16 nM.

What about the IC50 [2] of the same compound?
The IC50 was 14 nM.

Which IC50 [1] does the source give for `COc1ccc(C2=C(c3ccc(O)cc3)CN3CCC[C@@H]3C2)cc1OC` here?
The IC50 was 403 nM.

And the IC50 [2]?
The IC50 was 425 nM.

For `CC[C@]1(O)C[C@@H]2CN(CCc3c([nH]c4ccccc34)[C@@](C(=O)OC)(c3cc4c(cc3OC)N(C)[C@H]3[C@@](O)(C(=O)OC)[C@H](OC(C)=O)[C@]5(CC)C=CCN6CC[C@]43[C@@H]65)C2)C1` [VINBLASTINE], which “Ratio IC50” value [3] is on record?
The value was 210.

What does the source list for `COc1cc2c3c(c4cc(OC)c(OC)cc4c2cc1OC)CN1CCC[C@@H]1C3` [TYLOPHORINE]?
IC50 [1]: 214 nM; IC50 [2]: 173 nM

With `COc1cc2c3c(c4ccc(OC)c(OC)c4c2cc1OC)C[C@@H]1CCCN1C3` as the compound, how does the IC50 [1] read?
Its IC50 is 43 nM.

What about the IC50 [2] of the same compound?
The IC50 was 54 nM.
